In ChEMBL document CHEMBL1135505, “Synthesis and pharmacology of benzoxazines as highly selective antagonists at M(4) muscarinic receptors” (J Med Chem, 2002):

Biological target: T1, Muscarinic acetylcholine receptor M2 (Homo sapiens, UniProt P08172)
T1 sequence (P08172 whole entry): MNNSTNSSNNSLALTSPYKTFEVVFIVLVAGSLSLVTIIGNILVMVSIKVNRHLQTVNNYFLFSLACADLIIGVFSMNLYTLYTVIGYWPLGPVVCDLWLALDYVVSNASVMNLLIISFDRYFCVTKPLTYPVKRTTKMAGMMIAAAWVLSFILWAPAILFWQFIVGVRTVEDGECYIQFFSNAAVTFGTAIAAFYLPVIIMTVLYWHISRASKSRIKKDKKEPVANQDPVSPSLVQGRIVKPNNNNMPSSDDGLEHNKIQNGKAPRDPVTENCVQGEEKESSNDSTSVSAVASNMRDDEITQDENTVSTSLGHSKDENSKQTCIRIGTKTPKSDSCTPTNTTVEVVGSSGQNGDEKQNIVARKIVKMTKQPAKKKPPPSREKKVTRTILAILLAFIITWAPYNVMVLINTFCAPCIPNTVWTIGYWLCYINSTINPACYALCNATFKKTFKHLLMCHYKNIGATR
Experiment: Inhibition of [3H]-NMS binding to human muscarinic acetylcholine receptor M2 in transfected CHO cells.
Type: cell-based
Method in brief: (§1)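 Membranes from CHO-K1 cells expressing one human muscarinic subtype, harvested at 70-90% confluency. Incubated in 10 mM Na+/K+ PO4 pH 7.4 with 0.1 nM [3H]NMS and test compound for 120 min at 25 °C; atropine defined nonspecific binding. Filtration and scintillation counting. IC50 by logit fit, Ki by Cheng–Prusoff with KD (nM) M1 1.28, M2 0.85, M3 0.94, M4 3.10, M5 0.79. At least three tests, geometric mean.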

SMILES	Ki
CCCCCc1[nH]c2ccc3c(c2c1C(=O)OCC)CN1CCc2cc(OC)ccc2C1O3 (stereo not given)	7.24 µM
C=CCOC(=O)c1c(C)n(Cc2ccc(OC)cc2)c2ccc3c(c12)CN1CCc2cc(OC)ccc2C1O3 (stereo not given)	0.24 µM
CCCc1[nH]c2ccc3c(c2c1C(=O)OCC)CN1CCc2cc(SC)ccc2C1O3 (stereo not given)	1.45 µM
COc1ccc2c(c1)CCN1Cc3c(ccc4[nH]c(C)c(-c5nc(C)no5)c34)OC21 (stereo not given)	2.19 µM
COc1ccc2c(c1)CCN1Cc3c(ccc4[nH]c(C)c(Cc5ccccc5)c34)OC21 (stereo not given)	5.37 µM
CCOC(=O)c1c(CC)[nH]c2ccc3c(c12)CN1CCc2cc(OC)ccc2C1O3 (stereo not given)	1.35 µM
CCOC(=O)c1c(C)[nH]c2ccc3c(c12)CN1CCc2cccc(Cl)c2C1O3 (stereo not given)	2.45 µM
CCOC(=O)c1c(C)[nH]c2ccc3c(c12)CN1CCc2cc(Cl)ccc2C1O3 (stereo not given)	3.24 µM
COC(=O)c1c(C)n(C)c2ccc3c(c12)CN1CCc2cc(OC)ccc2C1O3 (stereo not given)	0.417 µM

The remaining compounds from weak to strong by Ki, led by results:

Ki	SMILES
4.57 µM	CCCCCCc1[nH]c2ccc3c(c2c1C(=O)OCC)CN1CCc2cc(OC)ccc2C1O3 (stereo not given)
2.19 µM	CCOC(=O)c1c(C)[nH]c2ccc3c(c12)CN1CCc2cc(SC)ccc2C1O3 (stereo not given)
1.35 µM	COc1ccc2c(c1)CCN1Cc3c(ccc4[nH]c(C)c(C(=O)OCc5ccccc5)c34)OC21 (stereo not given)
0.708 µM	CCOC(=O)c1c(CC)n(C)c2ccc3c(c12)CN1CCc2cc(OC)ccc2C1O3 (stereo not given)

Biological target: T2, Muscarinic acetylcholine receptor M1 (Homo sapiens, UniProt P11229)
T2 sequence (P11229 whole entry): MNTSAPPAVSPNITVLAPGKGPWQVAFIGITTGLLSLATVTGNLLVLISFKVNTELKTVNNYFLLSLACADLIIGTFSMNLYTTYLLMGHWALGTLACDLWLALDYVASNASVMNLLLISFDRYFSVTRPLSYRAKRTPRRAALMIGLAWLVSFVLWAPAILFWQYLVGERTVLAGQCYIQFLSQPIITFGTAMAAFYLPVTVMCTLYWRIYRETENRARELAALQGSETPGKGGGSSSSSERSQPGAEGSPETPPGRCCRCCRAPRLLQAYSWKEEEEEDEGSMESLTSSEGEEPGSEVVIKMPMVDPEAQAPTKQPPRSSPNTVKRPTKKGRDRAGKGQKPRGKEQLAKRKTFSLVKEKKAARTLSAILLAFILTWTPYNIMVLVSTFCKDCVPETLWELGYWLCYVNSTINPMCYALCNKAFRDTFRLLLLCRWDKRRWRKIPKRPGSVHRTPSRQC
Experiment: Inhibition of [3H]NMS binding to human muscarinic acetylcholine receptor M1 in transfected CHO cells.
Type: cell-based
Method in brief: as §1

SMILES	Ki
CCCCCc1[nH]c2ccc3c(c2c1C(=O)OCC)CN1CCc2cc(OC)ccc2C1O3 (stereo not given)	20.4 µM
C=CCOC(=O)c1c(C)n(Cc2ccc(OC)cc2)c2ccc3c(c12)CN1CCc2cc(OC)ccc2C1O3 (stereo not given)	0.2 µM
CCCc1[nH]c2ccc3c(c2c1C(=O)OCC)CN1CCc2cc(SC)ccc2C1O3 (stereo not given)	0.871 µM
COc1ccc2c(c1)CCN1Cc3c(ccc4[nH]c(C)c(-c5nc(C)no5)c34)OC21 (stereo not given)	7.59 µM
COc1ccc2c(c1)CCN1Cc3c(ccc4[nH]c(C)c(Cc5ccccc5)c34)OC21 (stereo not given)	2.51 µM
CCOC(=O)c1c(CC)[nH]c2ccc3c(c12)CN1CCc2cc(OC)ccc2C1O3 (stereo not given)	2.19 µM
CCOC(=O)c1c(C)[nH]c2ccc3c(c12)CN1CCc2cccc(Cl)c2C1O3 (stereo not given)	> 4.37 µM
CCOC(=O)c1c(C)[nH]c2ccc3c(c12)CN1CCc2cc(Cl)ccc2C1O3 (stereo not given)	5.13 µM
COC(=O)c1c(C)n(C)c2ccc3c(c12)CN1CCc2cc(OC)ccc2C1O3 (stereo not given)	1.17 µM

Next, values leading:

Ki	SMILES
3.09 µM	CCCCCCc1[nH]c2ccc3c(c2c1C(=O)OCC)CN1CCc2cc(OC)ccc2C1O3 (stereo not given)
1.78 µM	CCOC(=O)c1c(C)[nH]c2ccc3c(c12)CN1CCc2cc(SC)ccc2C1O3 (stereo not given)
1.17 µM	COc1ccc2c(c1)CCN1Cc3c(ccc4[nH]c(C)c(C(=O)OCc5ccccc5)c34)OC21 (stereo not given)
1.51 µM	CCOC(=O)c1c(CC)n(C)c2ccc3c(c12)CN1CCc2cc(OC)ccc2C1O3 (stereo not given)

Biological target: T3, Muscarinic acetylcholine receptor M4 (Homo sapiens, UniProt P08173)
T3 sequence (P08173 whole entry): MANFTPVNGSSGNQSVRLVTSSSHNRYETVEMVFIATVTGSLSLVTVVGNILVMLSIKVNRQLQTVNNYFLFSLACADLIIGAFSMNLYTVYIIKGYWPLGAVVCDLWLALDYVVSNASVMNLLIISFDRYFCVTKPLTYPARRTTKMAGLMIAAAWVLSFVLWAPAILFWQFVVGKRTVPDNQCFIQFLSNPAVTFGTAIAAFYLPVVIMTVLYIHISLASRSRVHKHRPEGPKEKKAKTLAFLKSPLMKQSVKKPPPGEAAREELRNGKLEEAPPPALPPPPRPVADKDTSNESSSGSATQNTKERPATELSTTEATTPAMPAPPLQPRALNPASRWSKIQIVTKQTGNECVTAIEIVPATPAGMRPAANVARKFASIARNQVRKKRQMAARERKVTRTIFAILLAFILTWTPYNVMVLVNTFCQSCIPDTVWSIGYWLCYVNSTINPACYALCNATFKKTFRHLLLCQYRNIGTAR
Experiment: Inhibition of [3H]NMS binding to human muscarinic acetylcholine receptor M4 in transfected CHO cells.
Type: cell-based
Method in brief: as §1

SMILES	Ki
CCCCCc1[nH]c2ccc3c(c2c1C(=O)OCC)CN1CCc2cc(OC)ccc2C1O3 (stereo not given)	0.011 µM
C=CCOC(=O)c1c(C)n(Cc2ccc(OC)cc2)c2ccc3c(c12)CN1CCc2cc(OC)ccc2C1O3 (stereo not given)	0.0724 µM
CCCc1[nH]c2ccc3c(c2c1C(=O)OCC)CN1CCc2cc(SC)ccc2C1O3 (stereo not given)	0.001 µM
COc1ccc2c(c1)CCN1Cc3c(ccc4[nH]c(C)c(-c5nc(C)no5)c34)OC21 (stereo not given)	0.0617 µM
COc1ccc2c(c1)CCN1Cc3c(ccc4[nH]c(C)c(Cc5ccccc5)c34)OC21 (stereo not given)	1.35 µM
CCOC(=O)c1c(CC)[nH]c2ccc3c(c12)CN1CCc2cc(OC)ccc2C1O3 (stereo not given)	0.00398 µM
CCOC(=O)c1c(C)[nH]c2ccc3c(c12)CN1CCc2cccc(Cl)c2C1O3 (stereo not given)	1.95 µM
CCOC(=O)c1c(C)[nH]c2ccc3c(c12)CN1CCc2cc(Cl)ccc2C1O3 (stereo not given)	0.363 µM
COC(=O)c1c(C)n(C)c2ccc3c(c12)CN1CCc2cc(OC)ccc2C1O3 (stereo not given)	0.191 µM

More lines, now with the values ahead:

Ki	SMILES
0.0141 µM	CCCCCCc1[nH]c2ccc3c(c2c1C(=O)OCC)CN1CCc2cc(OC)ccc2C1O3 (stereo not given)
0.00708 µM	CCOC(=O)c1c(C)[nH]c2ccc3c(c12)CN1CCc2cc(SC)ccc2C1O3 (stereo not given)
0.0724 µM	COc1ccc2c(c1)CCN1Cc3c(ccc4[nH]c(C)c(C(=O)OCc5ccccc5)c34)OC21 (stereo not given)
0.00302 µM	CCOC(=O)c1c(CC)n(C)c2ccc3c(c12)CN1CCc2cc(OC)ccc2C1O3 (stereo not given)

Biological target: T4, Muscarinic acetylcholine receptor M5 (Homo sapiens, UniProt P08912)
T4 sequence (P08912 whole entry): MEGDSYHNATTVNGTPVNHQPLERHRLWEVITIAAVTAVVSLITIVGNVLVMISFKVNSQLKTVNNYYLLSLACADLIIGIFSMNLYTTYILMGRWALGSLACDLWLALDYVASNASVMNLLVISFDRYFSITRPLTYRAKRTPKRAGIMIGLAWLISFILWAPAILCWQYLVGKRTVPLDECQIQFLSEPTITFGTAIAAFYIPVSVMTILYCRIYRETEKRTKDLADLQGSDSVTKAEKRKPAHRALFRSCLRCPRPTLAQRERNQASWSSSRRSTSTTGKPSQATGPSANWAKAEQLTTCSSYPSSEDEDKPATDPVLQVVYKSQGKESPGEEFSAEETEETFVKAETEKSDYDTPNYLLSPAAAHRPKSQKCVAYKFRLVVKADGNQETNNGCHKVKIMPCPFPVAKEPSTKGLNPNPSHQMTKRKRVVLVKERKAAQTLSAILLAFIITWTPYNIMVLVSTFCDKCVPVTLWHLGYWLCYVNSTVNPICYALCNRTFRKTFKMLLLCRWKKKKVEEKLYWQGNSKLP
Experiment: Inhibition of [3H]NMS binding to human muscarinic acetylcholine receptor M5 in transfected CHO cells.
Type: cell-based
Method in brief: as §1

SMILES	Ki
CCCCCc1[nH]c2ccc3c(c2c1C(=O)OCC)CN1CCc2cc(OC)ccc2C1O3 (stereo not given)	5.37 µM
C=CCOC(=O)c1c(C)n(Cc2ccc(OC)cc2)c2ccc3c(c12)CN1CCc2cc(OC)ccc2C1O3 (stereo not given)	0.501 µM
CCCc1[nH]c2ccc3c(c2c1C(=O)OCC)CN1CCc2cc(SC)ccc2C1O3 (stereo not given)	2.4 µM
COc1ccc2c(c1)CCN1Cc3c(ccc4[nH]c(C)c(-c5nc(C)no5)c34)OC21 (stereo not given)	6.17 µM
COc1ccc2c(c1)CCN1Cc3c(ccc4[nH]c(C)c(Cc5ccccc5)c34)OC21 (stereo not given)	1.12 µM
CCOC(=O)c1c(CC)[nH]c2ccc3c(c12)CN1CCc2cc(OC)ccc2C1O3 (stereo not given)	3.09 µM
CCOC(=O)c1c(C)[nH]c2ccc3c(c12)CN1CCc2cccc(Cl)c2C1O3 (stereo not given)	4.79 µM
CCOC(=O)c1c(C)[nH]c2ccc3c(c12)CN1CCc2cc(Cl)ccc2C1O3 (stereo not given)	5.37 µM
COC(=O)c1c(C)n(C)c2ccc3c(c12)CN1CCc2cc(OC)ccc2C1O3 (stereo not given)	3.63 µM

Continued, values first:

Ki	SMILES
> 28.2 µM	CCCCCCc1[nH]c2ccc3c(c2c1C(=O)OCC)CN1CCc2cc(OC)ccc2C1O3 (stereo not given)
1.95 µM	CCOC(=O)c1c(C)[nH]c2ccc3c(c12)CN1CCc2cc(SC)ccc2C1O3 (stereo not given)
1.12 µM	COc1ccc2c(c1)CCN1Cc3c(ccc4[nH]c(C)c(C(=O)OCc5ccccc5)c34)OC21 (stereo not given)
3.09 µM	CCOC(=O)c1c(CC)n(C)c2ccc3c(c12)CN1CCc2cc(OC)ccc2C1O3 (stereo not given)

Biological target: Muscarinic acetylcholine receptor M3 (Homo sapiens, UniProt P20309)
Experiment: Inhibition of [3H]NMS binding to human muscarinic acetylcholine receptor M3 in transfected CHO cells.
Type: cell-based
Method in brief: as §1

Muscarinic acetylcholine receptor M3, sequence (P20309 whole entry): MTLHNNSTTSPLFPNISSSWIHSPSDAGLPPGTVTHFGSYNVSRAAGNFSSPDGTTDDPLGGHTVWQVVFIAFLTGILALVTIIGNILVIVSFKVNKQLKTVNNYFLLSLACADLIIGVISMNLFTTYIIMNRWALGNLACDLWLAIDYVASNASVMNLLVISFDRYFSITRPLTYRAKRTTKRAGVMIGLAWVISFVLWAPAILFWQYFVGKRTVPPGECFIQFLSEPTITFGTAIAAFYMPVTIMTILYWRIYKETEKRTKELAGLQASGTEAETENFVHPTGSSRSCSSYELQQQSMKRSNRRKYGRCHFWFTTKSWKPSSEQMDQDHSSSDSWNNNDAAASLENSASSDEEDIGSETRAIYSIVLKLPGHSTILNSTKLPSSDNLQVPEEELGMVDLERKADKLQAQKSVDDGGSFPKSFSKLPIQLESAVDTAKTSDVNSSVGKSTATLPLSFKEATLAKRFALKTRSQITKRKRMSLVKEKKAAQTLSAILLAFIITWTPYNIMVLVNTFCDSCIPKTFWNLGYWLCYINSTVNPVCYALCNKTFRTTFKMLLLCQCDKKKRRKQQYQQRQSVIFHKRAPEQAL

SMILES	Ki
CCCCCc1[nH]c2ccc3c(c2c1C(=O)OCC)CN1CCc2cc(OC)ccc2C1O3 (stereo not given)	0.457 µM
C=CCOC(=O)c1c(C)n(Cc2ccc(OC)cc2)c2ccc3c(c12)CN1CCc2cc(OC)ccc2C1O3 (stereo not given)	0.676 µM
CCCc1[nH]c2ccc3c(c2c1C(=O)OCC)CN1CCc2cc(SC)ccc2C1O3 (stereo not given)	0.1 µM
COc1ccc2c(c1)CCN1Cc3c(ccc4[nH]c(C)c(-c5nc(C)no5)c34)OC21 (stereo not given)	3.09 µM
COc1ccc2c(c1)CCN1Cc3c(ccc4[nH]c(C)c(Cc5ccccc5)c34)OC21 (stereo not given)	2.04 µM
CCOC(=O)c1c(CC)[nH]c2ccc3c(c12)CN1CCc2cc(OC)ccc2C1O3 (stereo not given)	0.0912 µM
CCOC(=O)c1c(C)[nH]c2ccc3c(c12)CN1CCc2cccc(Cl)c2C1O3 (stereo not given)	5.13 µM
CCOC(=O)c1c(C)[nH]c2ccc3c(c12)CN1CCc2cc(Cl)ccc2C1O3 (stereo not given)	2.75 µM
COC(=O)c1c(C)n(C)c2ccc3c(c12)CN1CCc2cc(OC)ccc2C1O3 (stereo not given)	0.398 µM

Next, values leading:

Ki	SMILES
0.282 µM	CCCCCCc1[nH]c2ccc3c(c2c1C(=O)OCC)CN1CCc2cc(OC)ccc2C1O3 (stereo not given)
0.229 µM	CCOC(=O)c1c(C)[nH]c2ccc3c(c12)CN1CCc2cc(SC)ccc2C1O3 (stereo not given)
1.38 µM	COc1ccc2c(c1)CCN1Cc3c(ccc4[nH]c(C)c(C(=O)OCc5ccccc5)c34)OC21 (stereo not given)
0.219 µM	CCOC(=O)c1c(CC)n(C)c2ccc3c(c12)CN1CCc2cc(OC)ccc2C1O3 (stereo not given)
